Reference: ChEMBL document CHEMBL4396873, “Discovery of Potent, Selective, and Short-Acting Peptidic V2 Receptor Agonists” (J Med Chem, 2019)
Activity calls are given as the source filed them. The calls are words filed in the database; no cut-off is given here. Numbered stars: 1 amine (or outer) side, 2 acyl side, 3 side chain; on linkers, the order of the positions; unused ones are H or OH. Bridge positions count the residues as written; N and C are the ends. Square brackets hold non-standard residues; d marks the D form. Peptide text beside a SMILES is read from it. * marks the point of attachment. Phe(4-Cl) = N[C@@H](Cc1ccc(Cl)cc1)C(=O)O; Phe(4-F) = N[C@@H](Cc1ccc(F)cc1)C(=O)O; 2Thi = N[C@@H](Cc1cccs1)C(=O)O; Agmatine = N=C(N)NCCCCN*; Thz = O=C(O)[C@@H]1CSCN1; X1 = O=C(CCC[*:2])[*:1]; Mpa = O=C(O)CCS

Assays:
[1] = biological target: T1, Oxytocin receptor (Homo sapiens) (UniProt P30559); experiment: Agonist activity at human OTR stably expressed in CHOK1 cells up to 10000 nM by NFAT-luciferase reporter gene assay; assay type: cell-based
T1 sequence (whole entry): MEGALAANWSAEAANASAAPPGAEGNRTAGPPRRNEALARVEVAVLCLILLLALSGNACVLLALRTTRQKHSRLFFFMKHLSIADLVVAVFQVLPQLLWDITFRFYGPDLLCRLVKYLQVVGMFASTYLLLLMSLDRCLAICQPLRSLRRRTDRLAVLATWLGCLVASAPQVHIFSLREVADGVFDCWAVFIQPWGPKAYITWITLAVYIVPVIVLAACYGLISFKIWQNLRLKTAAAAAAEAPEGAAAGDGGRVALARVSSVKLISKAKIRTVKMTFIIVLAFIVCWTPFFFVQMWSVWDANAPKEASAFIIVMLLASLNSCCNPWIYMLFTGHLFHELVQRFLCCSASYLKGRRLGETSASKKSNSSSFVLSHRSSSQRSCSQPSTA

Vasopressin V1a receptor = Vasopressin V1a receptor (Homo sapiens, UniProt P37288); experiment: Agonist activity at recombinant human V1a receptor expressed in HEK293 cells up to 1000 nM measured after 5 hrs by luciferase reporter gene assay; assay type: cell-based; details: hek293, 5 h
[2] = Clearance in Sprague-Dawley rat at 0.1 mg/kg, iv administered as cassette dose by LC-MS/MS analysis; assay type: ADME, organism-based; details: in vivo
[3] = Protein binding in rat plasma at 200 to 1000 ng/ml measured after 15 mins by UC-LC/MS/MS analysis; assay type: ADME, cell-free; details: read-out: PPB (converted)
Method in brief: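 Peptide spiked into rat plasma to final 200-1000 ng/mL, incubated 15 min at 37 °C, ultracentrifuged at 773,000 xg for 30 min at 37 °C; middle-layer sample quantified by LC/MS/MS; binding (%) = (Ci − Cm)/Ci × 100; quadruplicate.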

[4] = Non-renal clearance in nephrectomized Sprague-Dawley rat at 0.1 mg/kg, iv administered as cassette dose by LC-MS/MS analysis; assay type: ADME, organism-based; details: in vivo
Vasopressin V2 receptor = Vasopressin V2 receptor (Homo sapiens, UniProt P30518); experiment: Agonist activity at recombinant human V2 receptor expressed in HEK293 cells measured after 5 hrs by cAMP response element driven luciferase reporter gene assay; assay type: functional, cell-based
Chain of Vasopressin V2 receptor (P30518 whole entry): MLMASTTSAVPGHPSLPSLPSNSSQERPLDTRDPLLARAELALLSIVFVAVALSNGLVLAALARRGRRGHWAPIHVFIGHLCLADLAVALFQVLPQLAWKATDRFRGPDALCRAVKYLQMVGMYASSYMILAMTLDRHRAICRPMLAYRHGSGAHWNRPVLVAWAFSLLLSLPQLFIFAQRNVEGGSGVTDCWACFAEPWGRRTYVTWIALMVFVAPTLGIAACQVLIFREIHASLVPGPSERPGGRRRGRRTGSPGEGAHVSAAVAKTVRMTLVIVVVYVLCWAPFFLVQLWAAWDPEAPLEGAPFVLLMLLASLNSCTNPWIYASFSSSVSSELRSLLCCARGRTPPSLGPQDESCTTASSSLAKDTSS

Chain of Vasopressin V1a receptor (P37288 whole entry): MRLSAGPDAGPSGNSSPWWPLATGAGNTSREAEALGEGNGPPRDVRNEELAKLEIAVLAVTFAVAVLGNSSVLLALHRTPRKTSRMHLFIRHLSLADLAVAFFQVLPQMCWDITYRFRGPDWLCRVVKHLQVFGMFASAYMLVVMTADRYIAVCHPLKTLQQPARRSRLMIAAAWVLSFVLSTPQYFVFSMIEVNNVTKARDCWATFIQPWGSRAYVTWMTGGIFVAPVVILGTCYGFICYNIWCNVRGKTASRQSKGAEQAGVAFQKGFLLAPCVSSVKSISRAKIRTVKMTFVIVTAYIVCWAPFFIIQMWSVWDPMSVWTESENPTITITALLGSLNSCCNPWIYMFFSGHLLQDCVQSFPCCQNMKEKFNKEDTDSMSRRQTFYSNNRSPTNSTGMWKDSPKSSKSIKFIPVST

Activity [1]	Activity (Vasopressin V1a receptor)	clearance [2] [mL/min/kg]	fraction unbound at […] [3]	CL [4] [%]	EC50 (Vasopressin V2 receptor) [pM]	SMILES
inactive	Not Active	7.5	0.06			CC(C)[C@@H]1NC(=O)[C@H](Cc2ccc(F)cc2)NC(=O)[C@H](Cc2ccc(Cl)cc2)NC(=O)CCCSC[C@@H](C(=O)N2CCC[C@H]2C(=O)NCCCCNC(=N)N)NC(=O)[C@H](CC(N)=O)NC1=O ([Phe(4-Cl)][Phe(4-F)]VNCP-Agmatine; linker N-5 via X1)
	Not Active	7.1	0.05	47		CCNC(=O)[C@@H](CCCNC(=N)N)NC(=O)[C@@H]1CCCN1C(=O)[C@@H]1CSSCCC(=O)N[C@@H](Cc2ccc(Cl)cc2)C(=O)N[C@@H](Cc2ccccc2)C(=O)N[C@@H](C(C)C)C(=O)N[C@@H](CC(N)=O)C(=O)N1
inactive	Not Active	10	0.16	49		CCNC(=O)[C@@H](CCCNC(=N)N)NC(=O)[C@@H]1CCCN1C(=O)[C@@H]1CSCCCC(=O)N[C@@H](Cc2ccc(Cl)cc2)C(=O)N[C@@H](Cc2cccs2)C(=O)N[C@@H](C(C)C)C(=O)N[C@@H](CC(N)=O)C(=O)N1
inactive	Not Active	10	0.09	67		CC(C)[C@@H]1NC(=O)[C@H](Cc2cccs2)NC(=O)[C@H](Cc2ccc(Cl)cc2)NC(=O)CCCSC[C@@H](C(=O)N2CCC[C@H]2C(=O)N[C@H](CCCNC(=N)N)C(=O)NC2CC2)NC(=O)[C@H](CC(N)=O)NC1=O
inactive	Not Active	31	0.17	90		CCCNC(=O)[C@@H](CCCNC(=N)N)NC(=O)[C@@H]1CSCN1C(=O)[C@@H]1CSCCCC(=O)N[C@@H](Cc2ccc(Cl)cc2)C(=O)N[C@@H](Cc2cccs2)C(=O)N[C@@H](C(C)C)C(=O)N[C@@H](CC(N)=O)C(=O)N1
inactive	Not Active	8.7	0.69	45		CC(C)[C@@H]1NC(=O)[C@H](Cc2ccc(F)cc2)NC(=O)[C@H](Cc2ccc(O)cc2)NC(=O)CCCSC[C@@H](C(=O)N2CCC[C@H]2C(=O)NCCCCNC(=N)N)NC(=O)[C@H](CC(N)=O)NC1=O (Y[Phe(4-F)]VNCP-Agmatine; linker N-5 via X1)
inactive	Not Active	9.9	0.04	85		CC(C)[C@@H]1NC(=O)[C@H](Cc2ccc(F)cc2)NC(=O)[C@H](Cc2ccc(Cl)cc2)NC(=O)CCCSC[C@@H](C(=O)N2CSC[C@H]2C(=O)NCCCCNC(=N)N)NC(=O)[C@H](CC(N)=O)NC1=O ([Phe(4-Cl)][Phe(4-F)]VNC[Thz]-Agmatine; linker N-5 via X1)

Second part, the compound before the results:

SMILES	Activity [1]	Activity (Vasopressin V1a receptor)	clearance [2] [mL/min/kg]	fraction unbound at […] [3]	CL [4] [%]	EC50 (Vasopressin V2 receptor) [pM]
CC(C)[C@@H]1NC(=O)[C@H](Cc2cccs2)NC(=O)[C@H](Cc2ccc(Cl)cc2)NC(=O)CCCSC[C@@H](C(=O)N2CCC[C@H]2C(=O)N[C@H](CCCNC(=N)N)C(=O)NCc2ccccc2)NC(=O)[C@H](CC(N)=O)NC1=O	inactive	Not Active	23	0.1	84	
CC(C)[C@@H]1NC(=O)[C@H](Cc2cccs2)NC(=O)[C@H](Cc2ccc(Cl)cc2)NC(=O)CCCSC[C@@H](C(=O)N2CCC[C@H]2C(=O)N[C@H](CCCNC(=N)N)C(=O)NCC2CC2)NC(=O)[C@H](CC(N)=O)NC1=O	inactive	Not Active	21	0.16		
CC(C)CNC(=O)[C@@H](CCCNC(=N)N)NC(=O)[C@@H]1CCCN1C(=O)[C@@H]1CCSCCC(=O)N[C@@H](Cc2ccc(Cl)cc2)C(=O)N[C@@H](Cc2cccs2)C(=O)N[C@@H](C(C)C)C(=O)N[C@@H](CC(N)=O)C(=O)N1	inactive	Not Active				
CCCCNC(=O)[C@@H](CCCNC(=N)N)NC(=O)[C@@H]1CCCN1C(=O)[C@@H]1CSCCCC(=O)N[C@@H](Cc2ccc(Cl)cc2)C(=O)N[C@@H](Cc2cccs2)C(=O)N[C@@H](C(C)C)C(=O)N[C@@H](CC(N)=O)C(=O)N1	inactive	Not Active	31	0.11	57	
CCCNC(=O)[C@@H](CCCNC(=N)N)NC(=O)[C@@H]1CCCN1C(=O)[C@@H]1CSCCCC(=O)N[C@@H](Cc2ccc(Cl)cc2)C(=O)N[C@@H](Cc2cccs2)C(=O)N[C@@H](C(C)C)C(=O)N[C@@H](CC(N)=O)C(=O)N1	inactive	Not Active	26	0.16	59	
CCNC(=O)[C@@H](CCCNC(=N)N)NC(=O)[C@@H]1CSCN1C(=O)[C@@H]1CSCCCC(=O)N[C@@H](Cc2ccc(Cl)cc2)C(=O)N[C@@H](Cc2cccs2)C(=O)N[C@@H](C(C)C)C(=O)N[C@@H](CC(N)=O)C(=O)N1	inactive	Not Active	28	0.07	80	
CCNC(=O)[C@@H](CCCNC(=N)N)NC(=O)[C@@H]1CSCN1C(=O)[C@@H]1CCSCCC(=O)N[C@@H](Cc2ccc(Cl)cc2)C(=O)N[C@@H](Cc2cccs2)C(=O)N[C@@H](C(C)C)C(=O)N[C@@H](CC(N)=O)C(=O)N1	inactive	Not Active	11	0.08		110
CCNC(=O)[C@@H](CCCNC(=N)N)NC(=O)[C@@H]1C[C@@H](O)CN1C(=O)[C@@H]1CCSCCC(=O)N[C@@H](Cc2ccc(Cl)cc2)C(=O)N[C@@H](Cc2cccs2)C(=O)N[C@@H](C(C)C)C(=O)N[C@@H](CC(N)=O)C(=O)N1	inactive	Not Active	4	0.1	58	
CC(C)CNC(=O)[C@@H](CCCNC(=N)N)NC(=O)[C@@H]1C[C@@H](O)CN1C(=O)[C@@H]1CSCCCC(=O)N[C@@H](Cc2ccc(Cl)cc2)C(=O)N[C@@H](Cc2cccs2)C(=O)N[C@@H](C(C)C)C(=O)N[C@@H](CC(N)=O)C(=O)N1	inactive	Not Active	7.8	0.13		
CC(C)[C@@H]1NC(=O)[C@H](Cc2cccs2)NC(=O)[C@H](Cc2ccc(Cl)cc2)NC(=O)CCCSC[C@@H](C(=O)N2CSC[C@H]2C(=O)NCCCCNC(=N)N)NC(=O)[C@H](CC(N)=O)NC1=O ([Phe(4-Cl)][2Thi]VNC[Thz]-Agmatine; linker N-5 via X1)	inactive	Not Active	16	0.16	90	
CC(C)CNC(=O)[C@@H](CCCNC(=N)N)NC(=O)[C@@H]1C[C@@H](O)CN1C(=O)[C@@H]1CCSCCC(=O)N[C@@H](Cc2ccc(Cl)cc2)C(=O)N[C@@H](Cc2cccs2)C(=O)N[C@@H](C(C)C)C(=O)N[C@@H](CC(N)=O)C(=O)N1	inactive	Not Active	5.9	0.08		200
CC(C)[C@@H]1NC(=O)[C@H](Cc2ccccc2)NC(=O)[C@H](Cc2ccc(O)cc2)NC(=O)CCSSC[C@@H](C(=O)N2CCC[C@H]2C(=O)N[C@H](CCCNC(=N)N)C(=O)NCC(N)=O)NC(=O)[C@H](CC(N)=O)NC1=O ([Mpa]YFVNCP[dR]G-NH2; disulfide 1-6)		Not Active	9.6	0.69		50
CC(C)CNC(=O)[C@@H](CCCNC(=N)N)NC(=O)[C@@H]1CCCN1C(=O)[C@@H]1CSCCCC(=O)N[C@@H](Cc2ccc(Cl)cc2)C(=O)N[C@@H](Cc2cccs2)C(=O)N[C@@H](C(C)C)C(=O)N[C@@H](CC(N)=O)C(=O)N1	inactive	Not Active	24	0.14	63	
CC(C)CNC(=O)[C@H](CCCNC(=N)N)NC(=O)[C@@H]1CCCN1C(=O)[C@@H]1CSCCCC(=O)N[C@@H](Cc2ccc(Cl)cc2)C(=O)N[C@@H](Cc2cccs2)C(=O)N[C@@H](C(C)C)C(=O)N[C@@H](CC(N)=O)C(=O)N1	inactive	Not Active	51	0.16		
CC(C)CNC(=O)[C@@H](CCCNC(=N)N)NC(=O)[C@@H]1CCCN1C(=O)[C@@H]1CCSCCC(=O)N[C@@H](Cc2ccc(Cl)cc2)C(=O)N[C@@H](Cc2ccccc2)C(=O)N[C@@H](C(C)C)C(=O)N[C@@H](CC(N)=O)C(=O)N1	inactive	Not Active	5.4	0.05	88	
